Assay [1] addresses T1, High affinity immunoglobulin epsilon receptor subunit alpha (Homo sapiens) (UniProt P12319).
T1 sequence (whole entry): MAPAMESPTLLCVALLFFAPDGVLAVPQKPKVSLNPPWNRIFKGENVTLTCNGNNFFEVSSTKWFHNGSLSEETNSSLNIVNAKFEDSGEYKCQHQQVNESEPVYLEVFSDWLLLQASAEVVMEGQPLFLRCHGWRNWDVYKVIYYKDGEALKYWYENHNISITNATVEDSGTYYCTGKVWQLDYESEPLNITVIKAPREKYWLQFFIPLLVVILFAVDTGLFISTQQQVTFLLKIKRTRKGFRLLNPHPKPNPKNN
Put plainly: (§1) Inhibition of anti-IgE antibody-stimulated histamine release in human basophills at 10 uM. Format: functional. Summed up: (§2)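 Human leukocytes isolated after red-cell sedimentation, washed, suspended in buffer; preincubated with compound then challenged with anti-IgE. Released histamine measured by automated fluorometric assay; percent inhibition versus undrugged anti-IgE-challenged controls.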

Assay [2] concerns the target T1, High affinity immunoglobulin epsilon receptor subunit alpha (Homo sapiens). Put plainly: (§3) Inhibition of anti-IgE antibody-stimulated histamine release in human basophills at 33 uM. Format: functional. Summed up:
as §2

The species named for assay [3] is Homo sapiens. Put plainly: Inhibition of anti-IgE antibody stimulated histamine release in human lung, at 75 uM compound concentration; […]. The class given is functional.
For assay [4], the species on record is Cavia porcellus. The experiment in a line: Inhibition of ovalbumin-stimulated histamine release in guinea pig lung, at 75 uM compound concentration; […]. Format: functional.
For assay [5], the species on record is Homo sapiens. The experiment in a line: Inhibition of anti-IgE antibody-stimulated histamine release in human basophills at 33 uM; c = sample fluorescence interferes with the histamine assay. Format: functional. Summed up:
as §2

The species named for assay [6] is Homo sapiens. The assay is described as §1. Format: functional. In outline: as §2
For assay [7], the species on record is Cavia porcellus. The experiment in a line: Inhibition of ovalbumin-stimulated histamine release in guinea pig lung. Format: functional, organism-based.
For assay [8], the species on record is Homo sapiens. The assay is described as §3. The class given is functional, organism-based. Summed up: as §2
Assay [9] is filed under the species Homo sapiens. The experiment in a line: Inhibition of anti-IgE antibody stimulated histamine release in human lung. The class given is functional, organism-based. Summed up:
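Grossly normal human lung from lobectomy, dissected, chopped into 25–75-mg fragments, washed, held overnight in Tyrode's buffer at room temperature, rewashed. About 400 mg tissue at 37 °C in Tyrode's for 10 min, drug or vehicle added, 10 min later anti-IgE (final 3:1000), 30 min further incubation, supernatant sampled for histamine.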

The species named for assay [10] is Homo sapiens. The experiment in a line: Inhibition of anti-IgE antibody stimulated histamine release in human basophils. Format: functional. Summed up: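 Human leukocytes obtained after red-cell sedimentation, washed and suspended in buffer, preincubated with drug, then challenged with anti-IgE. Histamine quantified by automated fluorometric assay; percent inhibition vs nondrug anti-IgE-challenged controls. IC50 from threefold concentrations 1–100 μM.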

For assay [11], the species on record is Cavia porcellus. Put plainly: Inhibition of ovalbumin stimulated histamine release in guinea pig lung.

Molecules are shown by their SMILES.

In the case of `CCOc1c(C(=O)Nc2nn[nH]n2)[nH]c2ccc(OC)cc12`, the inhibition in [1] is 7%; in [2], 46%.

Take `CCCc1c2oc(C(=O)O)cc(=O)c2cc2c(=O)cc(C(=O)O)n(CC)c12` [NEDOCROMIL]: the Inhibition result in the assay listed under Homo sapiens [3] and in the assay filed under Cavia porcellus [4] was “<=25%” throughout. The molecule further showed an inhibition in assay [2] of under 25%. Turning to `COc1ccc2c(c1)c(Sc1ccccc1)c(C(=O)Nc1nn[nH]n1)n2-c1ccccc1`, the inhibition in assay [1] was 30%; in assay [2], 82%.

`CC(C)Oc1c(C(=O)Nc2nn[nH]n2)n(-c2ccccc2)c2ccc(Br)cc12`: the inhibition in assay [1] is 7%; in [2] it was 33%. With `COc1ccc2c(c1)c(OC(C)C)c(-c1nn[nH]n1)n2-c1ccccc1`, the inhibition is 25% in [1] and 37% in assay [2].

Take `COc1ccc2c(OC(C)C)c(C(=O)Nc3nn[nH]n3)n(-c3ccccc3)c2c1`: the values for the inhibition in [1] and in assay [2] were 24% and 50%, respectively.

Turning to `COc1ccc2c(c1)c(OC)c(C(=O)Nc1nn[nH]n1)n2-c1ccccc1`, the inhibition in assay [1] worked out at 46%; in [2] it was 74%. `CC(C)Oc1c(C(=O)Nc2nn[nH]n2)n(-c2ccccc2)c2ccccc12` registered an inhibition in assay [2] of under 25%. Take `CCCCCCCCCOc1c(C(=O)Nc2nn[nH]n2)n(-c2ccccc2)c2ccc(OC)cc12`: in the assay listed under Homo sapiens [5], the inhibition entry is listed as “Sample fluorescence interferes with histamine assay”.

For the molecule `O=C([O-])c1cc(=O)c2c(OCC(O)COc3cccc4oc(C(=O)[O-])cc(=O)c34)cccc2o1.[Na+].[Na+]` [CROMOLYN SODIUM], the Inhibition entry in the assay listed under Homo sapiens [3] and in the assay listed under Cavia porcellus [4] was “<=25%” each time. The inhibition in assay [2] was under 25%.

As to `COc1ccc2c(c1)c(C(C)C)c(C(=O)Nc1nn[nH]n1)n2-c1ccccc1`, in assay [2], the inhibition is under 25%. As to `COc1ccc2[nH]c(C(=O)Nc3nn[nH]n3)c(OC(C)C)c2c1`, the inhibition in assay [1] was found to be 17%; in assay [2], 62%. As to `COc1cccc2c1c(OC(C)C)c(C(=O)Nc1nn[nH]n1)n2-c1ccccc1`, in assay [2], the inhibition was under 25%. As for `CC(C)Oc1c(C(=O)Nc2nn[nH]n2)n(-c2ccccc2)c2cc(Cl)c(Cl)cc12`, the inhibition came to 40% in [1] and 84% in assay [2]. With `COc1ccc(-n2c(C(=O)Nc3nn[nH]n3)c(OC(C)C)c3ccccc32)cc1`, the inhibition in assay [2] is under 25%. For `COc1ccc2c(c1)c(SC)c(C(=O)Nc1nn[nH]n1)n2-c1ccccc1`, the inhibition is 20% in assay [1] and 66% in assay [2]. With `CCOc1c(C(=O)Nc2nn[nH]n2)n(-c2ccccc2)c2ccc(OC)cc12`, the Inhibition in the assay listed under Homo sapiens [6] was determined as 55%. Also, the inhibition in assay [2] stood at 73%. As to `CCOc1c(C(=O)Nc2nn[nH]n2)n(Cc2ccccc2)c2ccc(OC)cc12`, the inhibition amounted to 26% in assay [1] and 55% in assay [2]. `COc1ccc2c(c1)c(OCc1ccccc1)c(C(=O)Nc1nn[nH]n1)n2-c1ccccc1`: the inhibition in assay [1] was 43%; in [2], 84%.

With `COc1ccc(-n2c(C(=O)Nc3nn[nH]n3)c(OC(C)C)c3cc(OC)ccc32)cc1`, the inhibition in [1] was 16%; in assay [2], 49%. `COc1ccc2c(c1)c(Oc1ccc([N+](=O)[O-])cc1)c(C(=O)Nc1nn[nH]n1)n2-c1ccccc1` gave an inhibition in [2] of under 25%. For `COc1ccc2c(c1)c(OC(C)C)c(C(=O)Nc1nn[nH]n1)n2C`, the values for the inhibition in assay [1] and in assay [2] were 18% and 45%, respectively. In assay [2], `CC(C)Oc1c(C(=O)Nc2nn[nH]n2)n(-c2ccccc2)c2ccc(O)cc12` showed an inhibition of under 25%. As to `COc1ccc2c(c1)c(SC(C)C)c(C(=O)Nc1nn[nH]n1)n2-c1ccccc1`, the results for the inhibition in [1] and in [2] were 13% and 50%, respectively. In the case of `Cc1ccc2c(c1)c(OC(C)C)c(C(=O)Nc1nn[nH]n1)n2-c1ccccc1`, the inhibition in [2] is under 25%. Take `COc1ccc2c(c1)c(OC(C)C)c(C(=O)Nc1nn[nH]n1)n2Cc1ccccc1`: the inhibition in [1] worked out at 61%; in assay [2], 69%. On to `COc1ccc2c(c1)c1oc(C(=O)Nc3nnn[nH]3)c(OC)c1n2-c1ccccc1.NC(N)=NCCC[C@H](N)C(=O)O`, for which the IC50 in the assay filed under Cavia porcellus [7] came to 13.4 µM; in the assay listed under Homo sapiens [8], 8.5 µM. For the molecule `COc1ccc2c(c1)c(OC(C)C)c(C(=O)Nc1nn[nH]n1)n2-c1ccccc1`, the IC50 in the assay filed under Homo sapiens [9] came out at 16.6 µM; in the assay listed under Homo sapiens [10] it was 15 µM; in the assay listed under Cavia porcellus [11] it was 26.7 µM. Besides, the inhibition was determined as 46% in [1] and 82% in [2].

`CC(C)Oc1c(C(=O)Nc2nn[nH]n2)n(-c2ccccc2)c2ccc(Cl)cc12`: the inhibition in assay [1] stood at 18%; in assay [2] it was 72%.

For `CC(C)Oc1c(C(=O)Nc2nn[nH]n2)n(-c2ccccc2)c2ccc(OCc3ccccc3)cc12`, the inhibition in [1] worked out at 65%; in assay [2], 66%. The molecule `COc1ccc2c(c1)cc(C(=O)Nc1nn[nH]n1)n2-c1ccccc1` displayed an inhibition in assay [2] of under 25%. For `COc1ccc2c(c1)c(S(C)(=O)=O)c(C(=O)Nc1nn[nH]n1)n2-c1ccccc1`, the inhibition in assay [2] is under 25%. `O=C(Nc1nn[nH]n1)c1c(OCc2ccccc2)c2ccccc2n1-c1ccccc1` yielded an inhibition in assay [2] of under 25%. Consider `COc1ccc2c(c1)c(O)c(C(=O)Nc1nn[nH]n1)n2-c1ccccc1`, for which, in assay [2], the inhibition was under 25%.

The record behind these values is ChEMBL document CHEMBL1124502, “Novel indolecarboxamidotetrazoles as potential antiallergy agents” (J Med Chem, 1989).
